Results published in publication PMC4368043 (ACS Chemical Neuroscience, 2014).
Entries after “also recorded” stand apart in the source; their conditions may differ.

Key:
JNK = test: Immunoblotting of thapsigargin-induced phospho-JNK in H4 cells; type: cell-based, human; settings: compound 25 μM and 5 μM 2 h, then 20 μM thapsigargin 1 h, immunoblot
Summary of the method: (§1)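 H4 cells, 2.5 × 10^6 per 10 cm dish, grown overnight in phenol red-free DMEM with 2% FBS, then serum-starved 2 h. Test compound at 25 or 5 μM for 2 h, then thapsigargin 20 μM for 1 h. Lysed in RIPA buffer with protease and phosphatase inhibitors; protein measured by BCA. 50 μg run on 4–12% Bis-Tris SDS-PAGE and transferred to PVDF. Probed for phospho-p38, p38, phospho-JNK and JNK; HRP secondaries, ECL detection.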

H4 cells = test: Cell viability assay, thapsigargin as stressor; type: cell-based, human; settings: 7.5 μM thapsigargin; for cytoprotective activity against thapsigargin-induced cell death (in words): H4 cells; for EC50: read-out: H4 EC50 ± SEM, cytoprotection, dose-response
Summary of the method: (§2)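 Cells plated overnight at 37 °C, 5% CO2 in phenol red-free DMEM with 2% FBS (SH-SY5Y 4 × 10^4, H4 2.5 × 10^3 cells/well). Test compound in dose–response for 2 h, then thapsigargin 7.5 μM final for 18 h at 37 °C. Read by MTS absorbance at 490 nm. Viability % = background-subtracted (cell-free medium) relative to DMSO-only, no-thapsigargin wells. EC50 from dose–response curves. ≥3 repeats, mean ± SEM.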

p38 MAPK [1] = test: Immunoblotting of thapsigargin-induced phospho-p38 MAPK in H4 cells; type: cell-based, human; settings: compound 25 μM and 5 μM 2 h, then 20 μM thapsigargin 1 h, immunoblot
Summary of the method: as §1

SH-SY5Y cells = test: Cell viability assay, thapsigargin as stressor; type: cell-based, human; settings: 7.5 μM thapsigargin; for cytoprotective activity against thapsigargin-induced cell death (in words): SH-SY5Y cells; for EC50: read-out: SH-SY5Y EC50 ± SEM, cytoprotection, dose-response
Summary of the method: as §2

Plasma stability assay = type: in vitro ADME; settings: male, C57BL/6, mouse
Summary of the method: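 Plasma from male C57BL/6 mice, diluted 1:1 with PBS and warmed to 37 °C. Test compound added to 1 μM final and incubated 3 h at 37 °C with shaking. Zero-time and end samples quenched in 5:1 acetonitrile:water and centrifuged. Indomethacin added as internal standard. Quantified by LC-MS/MS in MRM mode; % remaining at 3 h.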

[2] = Microsomal stability assay; type: in vitro ADME; settings: mouse, pooled mouse liver microsomes
Summary of the method: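 Pooled mouse liver microsomes (1 μg/μL protein) preincubated 10 min at 37 °C with test compound (4 μM final). Started with NADPH (2 mM final) and incubated 1 h at 37 °C with shaking. Zero-time and end samples quenched in 5:1 acetonitrile:water and centrifuged. Indomethacin added as internal standard. Quantified by triple-quadrupole LC-MS/MS in MRM mode; % remaining at 1 h.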

[3] = test system: panel of 46 receptors, ion channels, and transporters; test: NIMH PDSP off-target panel; type: binding
p38 MAPK [4] = test: Activity of p38 MAPK pathway, H4-CHOP-luciferase reporter cells; type: cell-based, human
Summary of the method: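 H4 cells stably carrying pFR-Luc and pFA-CHOP plasmids, 1000 cells/well, grown 24 h in 10% FBS DMEM, then switched to phenol red-free DMEM with 2% FBS. Test compound for 1 h at 37 °C (10 μM with thapsigargin or CDDO-IM; 20 μM with MG132; 50 μM with ionomycin). Read by Steady-Glo luminescence. RLU % = background-subtracted (compound-only wells) relative to inducer-only wells. ≥3 repeats, mean ± SEM, one-way ANOVA.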

| Compound | remaining at 3 h, 1 μM (Plasma stability assay) | remaining at 1 h, 4 μM [2] | EC50 (SH-SY5Y cells) | cytoprotective activity against thapsigargin-induced cell death (in words) (SH-SY5Y cells) | EC50 (H4 cells) | further results |
| --- | --- | --- | --- | --- | --- | --- |
| CC1(C)CC(=O)C2=C(C1)Nc1cc(C(=O)c3ccccc3)ccc1NC2c1ccsc1 (centres unmarked) [4mm, 7-Benzoyl-3,3-dimethyl-11-(thiophen-3-yl)-2,3,4,5,10,11-hexahydro-1H-dibenzo[b,e] [1,4]diazepin-1-one] | – | – | – | devoid of cytoprotective activity; also recorded: does not | – | JNK activity (phosphorylation) in response to thapsigargin (JNK): had no effect; cytoprotective activity against thapsigargin-induced cell death (in words) (H4 cells): devoid of cytoprotective activity; p38 activity (phosphorylation) in response to thapsigargin (p38 MAPK [1]): had no effect |
| CCN(CC)c1ccc(C2Nc3ccc(C(=O)c4ccccc4)cc3NC3=C2C(=O)CC(C)(C)C3)cc1 (centres unmarked) [4hh, 7-Benzoyl-11-(4-(diethylamino)phenyl)-3,3-dimethyl-2,3,4,5,10,11-hexahydro-1H-dibenzo[b,e][1,4]diazepin-1-one] | ≥ 100% | 7.9 ± 6.3% | – | very strong cytoprotective activity | – | JNK activity (phosphorylation) in response to thapsigargin (JNK): significantly reduced; off-target interactions in PDSP panel [3]: No significant off-target interactions were detected; p38 activation initiated by CDDO-IM (CHOP-luciferase RLU) (p38 MAPK [4]; 10 μM compound 1 h, CDDO-IM 600 nM 18 h): reduced p38 activation; p38 activation initiated by thapsigargin (CHOP-luciferase RLU) (p38 MAPK [4]; 10 μM compound 1 h, thapsigargin 20 nM 18 h): reduced p38 activation; p38 activity stimulated by MG132 (CHOP-luciferase RLU) (p38 MAPK [4]; 20 μM compound 1 h, MG132 740 nM 18 h): had no effect; p38 activation initiated by ionomycin (CHOP-luciferase RLU) (p38 MAPK [4]; 50 μM compound 1 h, ionomycin 120 nM 18 h): reduced p38 activation; calcium regulator-induced p38 MAPK activation (p38 MAPK [4]; H4-CHOP-luciferase reporter cells, inducers that disrupt calcium homeostasis): moderate inhibition; also recorded: inhibits; p38 activity (phosphorylation) in response to thapsigargin (p38 MAPK [1]): significantly reduced |
| CC1(C)CC(=O)C2=C(C1)Nc1cc(C(=O)c3ccccc3)ccc1NC2c1ccc(O)cc1 (centres unmarked) [4ll, 7-Benzoyl-11-(4-hydroxyphenyl)-3,3-dimethyl-2,3,4,5,10,11-hexahydro-1H-dibenzo[b,e] [1,4]diazepin-1-one] | – | – | – | devoid of cytoprotective activity | – | cytoprotective activity against thapsigargin-induced cell death (in words) (H4 cells): devoid of cytoprotective activity |
| CN(C)c1ccc(C2Nc3ccc(Br)cc3NC3=C2C(=O)CC(C)(C)C3)cc1 (centres unmarked) [4s, 7-Bromo-11-(4-(dimethylamino)phenyl)-3,3-dimethyl-2,3,4,5,10,11-hexahydro-1H-dibenzo [b,e][1,4]diazepin-1-one] | – | – | – | – | 12.9 ± 0.92 µM | – |
| CCCCN(CCCC)c1ccc(C2Nc3ccc(Br)cc3NC3=C2C(=O)CC(C)(C)C3)cc1 (centres unmarked) [4w, 7-Bromo-11-(4-(dibutylamino)phenyl)-3,3-dimethyl-2,3,4,5,10,11-hexahydro-1H-dibenzo [b,e][1,4]diazepin-1-one] | – | – | – | but not in SH-SY5Y cells | 13.1 ± 2.53 µM | – |

Continued, in another order:

| remaining at 3 h, 1 μM (Plasma stability assay) | remaining at 1 h, 4 μM [2] | EC50 (SH-SY5Y cells) | Compound | cytoprotective activity against thapsigargin-induced cell death (in words) (SH-SY5Y cells) | EC50 (H4 cells) | further results |
| --- | --- | --- | --- | --- | --- | --- |
| ≥ 100% | 4.7 ± 1.7% | 16 ± 0.82 µM | CC1(C)CC(=O)C2=C(C1)Nc1cc(C(F)(F)F)ccc1NC2c1ccc(N2CCCCC2)cc1 (centres unmarked) [4ff, 3,3-Dimethyl-11-(4-(piperidin-1-yl)phenyl)-7-(trifluoromethyl)-2,3,4,5,10,11-hexahydro-1H-dibenzo[b,e][1,4]diazepin-1-one] | – | 19.5 ± 2.15 µM | – |
| ≥ 100% | 12.9 ± 1.6% | – | CC1(C)CC(=O)C2=C(C1)Nc1cc(C(=O)c3ccccc3)ccc1NC2c1ccc(N2CCCCC2)cc1 (centres unmarked) [4jj, 7-Benzoyl-3,3-dimethyl-11-(4-(piperidin-1-yl)phenyl)-2,3,4,5,10,11-hexahydro-1H-dibenzo[b,e][1,4]diazepin-1-one] | – | – | – |
| 98.8 ± 3.7% | 1.8 ± 0.4% | 14 ± 0.18 µM | CC1(C)CC(=O)C2=C(C1)Nc1cc(C(F)(F)F)ccc1NC2c1ccc(N2CCCC2)cc1 (centres unmarked) [4ee, 3,3-Dimethyl-11-(4-(pyrrolidin-1-yl)phenyl)-7-(trifluoromethyl)-2,3,4,5,10,11-hexahydro-1H-dibenzo[b,e][1,4]diazepin-1-one] | – | 18.8 ± 2.77 µM | – |
| 97.9 ± 5.7% | 1.8 ± 2.1% | – | CCN(CC)c1ccc(C2Nc3ccc(-c4ccccc4)cc3NC3=C2C(=O)CC(C)(C)C3)cc1 (centres unmarked) [4y, 11-(4-(Diethylamino)phenyl)-3,3-dimethyl-7-phenyl-2,3,4,5,10,11-hexahydro-1H-dibenzo [b,e][1,4]diazepin-1-one] | – | – | – |
| ≥ 100% | 0.1 ± 0.1% | 14.6 ± 1.61 µM | CC1(C)CC(=O)C2=C(C1)Nc1cc(Br)ccc1NC2c1ccc(N2CCCC2)cc1 (centres unmarked) [4t, 7-Bromo-3,3-dimethyl-11-(4-(pyrrolidin-1-yl)phenyl)-2,3,4,5,10,11-hexahydro-1H-dibenzo [b,e][1,4]diazepin-1-one] | – | – | – |
